# Screens as filed in PubChem BioAssay.
# MrgX1 antag: blocks BAM8-22 activation of human MrgX1 receptor | Q96LB2 | MRGX1-HEK293 calcium flux, Fluo-4, BAM8-22 antagonism; active compounds read low | B-score at 10 µM | hit rate 1.3% among 310,000 | AID 588676;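 active = calcium-response B-score plate-corrected more than 3 library SD below zero, starting fluorescence within 5 deviations, no agonist response on first addition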;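 note: peak minus trough fluorescence over baseline after final BAM8-22 challenge near maximal dose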
# RGS4 block: human RGS4 inhibition. HEK293 M3R/RGS4 inducible, Fluo-4 calcium flux; active compounds read high; triggered by carbachol at its EC20. AID 463165. P49798. B-score at 10 µM. hit rate 0.45% among 310,000;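 active = B-score, a plate-corrected calcium signal, over three deviations above library mean, with baseline fluorescence within five deviations of library mean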;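 note: RGS4 expression induced by doxycycline in cells with stable M3 receptor; B-score is computed from the integrated fluorescence ratio over baseline after carbachol; higher B-score means a larger calcium signal and so more RGS4 inhibition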
# Target sequence (P49798 whole entry, looked up): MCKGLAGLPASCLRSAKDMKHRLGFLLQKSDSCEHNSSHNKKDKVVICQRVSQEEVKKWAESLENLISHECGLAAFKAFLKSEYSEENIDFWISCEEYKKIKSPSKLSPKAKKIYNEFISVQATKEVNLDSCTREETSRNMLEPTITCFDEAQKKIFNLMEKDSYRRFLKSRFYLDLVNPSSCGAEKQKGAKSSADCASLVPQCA
# MrgX1 PAM: human MrgX1 positive allosteric modulation, primary screen; Q96LB2; MrgX1-HEK293, Fluo-4 calcium flux, FDSS; active compounds read high; B-score at 10 µM; hit rate 0.63% among 310,000;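 active = plate-corrected calcium response at least 3 library SD above typical, normal starting fluorescence, not activating the receptor alone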;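 note: compound read alongside a low EC10 to EC30 dose of BAM8-22 agonist; peak minus trough fluorescence over baseline measured at the second addition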
# MrgX1 ag: agonists of human MrgX1 receptor; B-score at 10 µM; hit rate 0.44% among 310,000; MrgX1-HEK293 cells, Fluo-4 calcium fluorescence, agonist mode; active compounds read high; AID 588627; Q96LB2;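 active = calcium response B-score plate-corrected fluorescence ratio at least 3 library SD, with starting fluorescence B-score inside 5 SD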
#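 Test system: Stable human MrgX1 HEK293 cell line | Schedule: Overnight plating before 1 h dye loading | Read-out basis: Baseline-normalised fluorescence change ratio, B-scored | Detection: Kinetic calcium dye fluorescence, Fluo-4 NW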
# RGS4 act: RGS4 potentiation or activation. HEK293 M3R/inducible RGS4, carbachol calcium flux Fluo4; active compounds read low. B-score at 10 µM. hit rate 0.92% among 310,000. AID 463111;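 active = B-score of the integrated calcium signal more than 4 SD below the library mean, with starting fluorescence not abnormally high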;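 note: negative B-score means reduced calcium response which marks RGS4 activation or potentiation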
#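 System: HEK293 FlpIn-TREx cells, stable M3R, doxycycline-inducible RGS4. Timing: overnight RGS4 induction, 30 min dye load 37 °C, 20 min compound RT. Also added: carbachol, ECmax concentration. Measured by: Fluo4 fluorescence kinetic imaging of calcium. Evaluation: integrated calcium ratio converted to B score.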
# A number is an active result; n = inactive; x = no result given. Most compounds without a hit are left out; they make up all but 3.5% or so of the library.
SMILES,MrgX1 antag,RGS4 block,MrgX1 PAM,MrgX1 ag,RGS4 act
OCC[N+]12CCC(CC1)C(C(O)(c1ccccc1)c1ccccc1)C2 (stereo unspecified),n,n,n,n,n
CCC1C=CC=CC[C@H](C)[C@@H](O)[C@](C)(O)C(=O)[C@@H](C)[C@H](O)[C@@H](C)C(=O)[C@H](C)[C@@H](O)[C@H](C)C=CC(=O)OC2[C@@H](C)C(CC1)OC1(CC[C@@H](C)C(C[C@H](C)O)O1)[C@@H]2C (stereo partly specified),-4.83,x,n,n,x
CCCCCCOc1ccc(CN2CCN(CC)CC2)cc1,n,n,n,n,-7.14
C=C(COC(C)=O)CC1CC(O)[C@]2(C)OC3CC4OC5C[C@]6(C)O[C@]7(C)CCC8OC9C[C@]%10(C)OC%11C(C)=CC(=O)OC%11CC%10OC9C[C@@H](C)C8OC7CC6O[C@]5(C)C/C=C\C4OC3CC2O1 (stereo partly specified),x,18.4,x,x,n
COc1cc2c(c(OC)c1OC)-c1ccc(O)c(=O)cc1[C@@H](N)CC2,n,x,n,n,x
CC(C)OCCCNC(=O)c1c(N)n(CC2CCCO2)c2nc3ccccc3nc12 (stereo unspecified),n,n,n,n,-7.21
O=C1NC(=S)N(c2ccccc2)C(=O)C1C(c1ccncc1)C1C(=O)NC(=S)N(c2ccccc2)C1=O (stereo unspecified),-7.61,n,n,n,n
CCOC(=O)c1c(-n2c(C)cc(/C=C3/C(=O)NC(=O)N(CC)C3=O)c2C)sc2c1CCCC2,n,n,n,n,n
CCc1nnc(NC(=O)CCc2nc(C3=CCN(C)CC3)no2)s1,n,n,n,n,n
Cc1c(C(c2ccc(Cl)cc2Cl)c2c(O)c3ccccc3oc2=O)c(=O)n(-c2ccccc2)n1C (stereo unspecified),n,n,13.6,n,n
CN1Cc2c(c(C#N)c(N)n(C)c2=S)CC1(C)C,n,n,n,n,-9.35
N/C(=N\N=C\c1ccc(O)cc1O)N[N+](=O)[O-],n,n,n,n,n
Clc1cnc(Oc2ccc(Oc3ncc(Cl)cc3Cl)cc2)c(Cl)c1,n,n,12.6,n,n
CCc1ccc(NC(=O)CN2CC(c3ccccc3)CC2=O)cc1 (stereo unspecified),n,n,n,n,n
Cc1ccc(OCC(=O)N2CCN(Cc3ccc([N+](=O)[O-])cc3)CC2)cc1,n,n,n,n,n
Oc1cc(Cl)ccc1Oc1ccc(Cl)cc1Cl,n,n,n,n,-7.06
CCCCCCn1c(N)c(C(=O)NCCN2CCOCC2)c2nc3ccccc3nc21,n,n,n,n,n
O=P(Nc1cccc(F)c1)(Oc1ccccc1F)Oc1ccccc1F,n,n,n,n,-8.24
O=[N+]([O-])c1ccc(N2CCNCC2)cc1N1CCCCCC1,n,n,11.4,n,n
CCN1CCN(Cc2ccc(OC(F)(F)F)cc2)CC1,n,n,n,n,n
COc1ccc(CCNCc2ccsc2)cc1OC,n,n,n,n,n
O=C(Nc1ccccc1)OC1CN=C(N[N+](=O)[O-])NC1 (stereo unspecified),-5.69,n,n,n,n
O=C1NC(=O)C(=Cc2ccc(Oc3ccc([N+](=O)[O-])cc3)cc2)C(=O)N1,n,n,7.02,n,n
NC(N)=N/N=C/c1cn(-c2ccccc2)nc1-c1cccs1,n,n,n,43.7,n
Cc1ccc(NP(=O)(Oc2ccccc2F)Oc2ccccc2F)cc1C,n,n,n,n,n
SMILES,MrgX1 antag,RGS4 block,MrgX1 PAM,MrgX1 ag,RGS4 act
Cc1c(C=O)c2ccccc2n1Cc1ccc([N+](=O)[O-])cc1,-5.27,n,n,n,n
Cc1ccccc1N1C(=O)NC(=O)/C(=C\c2ccc3c(c2)CCCN3Cc2ccccc2)C1=O,n,n,n,32.2,n
CCCNS(=O)(=O)c1ccc(OCC(=O)N2CCN(C)CC2)cc1,n,n,n,n,n
COc1ccc(C(=O)C2CCCN(Cc3cnc(C)s3)C2)cc1OC (stereo unspecified),n,n,n,n,n
CC(C)NC(C)C(=O)C12CC3CC(CC(C3)C1)C2 (stereo unspecified),n,n,n,n,n
O=C(C[N+]12CCC(CC1)C(C(O)(c1ccccc1)c1ccccc1)C2)c1ccc(Br)cc1 (stereo unspecified),n,n,n,n,-10.3
O=C(CNC(=O)c1ccccc1)Nc1ccc(Br)cc1C(=O)c1ccccc1,n,n,n,n,n
Cc1nc2ccccc2c(=O)n1-c1cccnc1,n,n,n,n,n
CCCNC(=O)c1c(N)n(CC2CCCO2)c2nc3ccccc3nc12 (stereo unspecified),n,n,n,n,n
